High-throughput results as filed in PubChem.
Shown are actives, neighbours in structure and some others; about 2.9% of the full set was active somewhere.
Mot1-301 SUMO: SUMOylation pathway inhibition by Mot1-301 growth rescue; S. cerevisiae Mot1-301 growth rescue, ATP luminescence, 38.5C; percent above DMSO median, 100 means doubled; growth rescue, % at 18.8 µM; actives 1% (n = 320,000); AID 2716;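 active = every valid replicate shows activation above 250% relative to neutral control wells; inactive = the rest, any valid replicate at or below 250%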
IMP-1 inh: inhibitors of Pseudomonas aeruginosa IMP-1 metallo-beta-lactamase. purified IMP-1, nitrocefin hydrolysis, epi-absorbance fluorescence. inhibition, % at 5.6 µM. actives 0.45% (n = 290,000);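 active = inhibition above the mean plus 3 SD of all compounds in the same screening run, cut at about 4.5% in these data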
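System: purified recombinant IMP-1 beta-lactamase. Medium: Zinc- and detergent-supplemented HEPES buffer, pH 7.1. Compound: one 5.6 µM dose […]. Schedule: 15 min preincubation plus 25 min reaction at 25 °C. Technique: Epi-absorbance fluorescence, 480 nm excitation, 530 nm emission.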
NALP1 inh: blocks the NALP1 inflammasome reconstituted in yeast. actives 0.61% (n = 280,000). S. cerevisiae NALP1/ASC/caspase-1 growth, X-gal OD620, 72 h. inhibition, % at 10 µM; in the data active = inhibition mostly above about 24%, no sharp cut-off; inactive = mostly below about 32%
NLRP3 yeast inh: NALP3 inhibition in yeast; inhibition, % at 10 µM; actives 0.39% (n = 330,000); AID 2825; Yeast reconstituted NLRP3/ASC/caspase-1, beta-gal luminescence, 24 h;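 active = inhibition of 50% or more; inactive = inhibition below 50%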
VIM-2 inhibitor: blocks Pseudomonas aeruginosa VIM-2 metallo-beta-lactamase | purified VIM-2, nitrocefin hydrolysis, epi-absorbance fluorescence | inhibition, % at 5.6 µM | actives 0.89% (n = 290,000) | AID 1527;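 active = inhibition above the mean of all tested compounds plus 3 SD, cutoff set per screening run, cut at about 7.5% in these data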;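 also: red hydrolysis product quenches plate fluorescence so inhibitors raise well fluorescence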
PolyA inh: yeast polyadenylation inhibition. S. cerevisiae SKY197-pL101 polyadenylation reporter, beta-gal luminescence; efflux-impaired pdr1/pdr3 knockout yeast; score 100 = 6 SD above DMSO. activity score, % at 12 µM. actives 0.02% (n = 300,000). AID 1875;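 active = lowest replicate activity score at least 50, where 100 means six control SD above control mean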;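 also: yeast exposed to compound for 9 h at 30 °C; higher score means more reporter readthrough which indicates perturbed polyadenylation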
NALP3 yeast conf: confirmation of NALP3 inhibitors in yeast | yeast expressing human NALP3, luminescence | inhibition, % at 10 µM | actives 81% (n = 1,300) | shares compounds with NLRP3 yeast inh; in the data active = inhibition above about 48%
Casp1 ASC ctr: caspase-1-ASC yeast counter-screen hit; shares compounds with NLRP3 yeast inh; yeast expressing Caspase-1-ASC, luminescence counter screen; inhibition, % at 10 µM; actives 66% (n = 1,000); AID 488784
NALP3 yeast rt: retest-confirmed inhibitor of NALP3 in yeast. yeast expressing human NALP3, luminescence read-out. AID 488794. inhibition, % at 10 µM. shares compounds with NLRP3 yeast inh. actives 53% (n = 1,000)
Large screens that a line does not name were inactive (follow-up assays come after a bar, where shown). Rule as the data show it, unless noted: active = inhibition above about 50%; inactive = the rest.

CCN(C[C@H]1N[C@@](C)(C(=O)OC)[C@H]2C(=O)N(C)C(=O)[C@@H]12)C(=O)c1ccc(C(C)(C)C)cc1	none (no result: Mot1-301 SUMO, IMP-1 inh, NALP1 inh, VIM-2 inhibitor, PolyA inh)
COc1cc(CNCCc2ccccc2)ccc1OCc1ccc(Cl)nc1	NLRP3 yeast inh 50 | NALP3 yeast conf inactive | Casp1 ASC ctr inactive | NALP3 yeast rt 51
COc1cccc(/C=C2\Sc3ccc(C(=O)NCc4cccnc4)cc3N(C)C2=O)c1	none
COc1ccc(NCCC(O)c2ccc(Cl)cc2)cc1 (stereo unspecified)	NLRP3 yeast inh 59 | NALP3 yeast conf 67 | Casp1 ASC ctr inactive | NALP3 yeast rt inactive
Nc1ccc(Oc2cc(N)cc(Oc3ccccc3)c2)cc1	NLRP3 yeast inh 50 | NALP3 yeast conf 64 | Casp1 ASC ctr inactive | NALP3 yeast rt inactive
O=C(CCl)Nc1cc(-c2ccccc2)nn1-c1ccccc1	NALP1 inh 77, NLRP3 yeast inh 55 | NALP3 yeast conf 66 | Casp1 ASC ctr 78 | NALP3 yeast rt 69
Cc1ccc(C)c(S(=O)(=O)N2CCN(C(=O)C3CCN(c4ncnc5sc(C)c(C)c45)CC3)CC2)c1	none (no result: IMP-1 inh, NALP1 inh, VIM-2 inhibitor)
CC(/C=N/NC(=O)c1cccs1)=C\c1ccccc1	NLRP3 yeast inh 54 | NALP3 yeast conf 69 | Casp1 ASC ctr 63 | NALP3 yeast rt 53
CC(NC(=O)Cc1ccccc1)c1nc2ccccc2[nH]1 (stereo unspecified)	none (no result: NALP1 inh)
COc1ccc(CC(=O)N2CCc3cc(OC)c(OC)cc3C2C)c(OC)c1 (stereo unspecified)	none
COc1ccc(NC(=O)CN(C)C(=O)c2ccc3c(c2)S(=O)(=O)N=C2CCCCCN23)cc1	none
CCN1CCN(c2ccc(NC(=O)c3cc(S(=O)(=O)N4CCCC4)ccc3Cl)cc2)CC1	none (no result: IMP-1 inh, NALP1 inh, VIM-2 inhibitor, PolyA inh)
COc1cc(/C=C2\SC(=S)N(NC(=O)c3ccc(O)cc3)C2=O)ccc1O	none
O=C(CN(C1CCCCC1)S(=O)(=O)c1ccc(F)cc1)Nc1ccc2c(c1)OCO2	NLRP3 yeast inh 51 | NALP3 yeast conf 56 | Casp1 ASC ctr inactive | NALP3 yeast rt inactive
N=c1c(C(=O)NC2CCCCC2)cc2c(=O)n3ccccc3nc2n1Cc1ccccc1	none
c1ccc(-c2ccc(-c3cn4c(n3)CCC4)cc2)cc1	NALP1 inh 51, NLRP3 yeast inh 66 | NALP3 yeast conf 68 | Casp1 ASC ctr 87 | NALP3 yeast rt 74
NCCC(=O)N1c2ccccc2Sc2ccccc21	NALP1 inh 36, NLRP3 yeast inh 68 | NALP3 yeast conf 78 | Casp1 ASC ctr 62 | NALP3 yeast rt 77
O=[N+]([O-])c1ccc(S(=O)(=O)Nc2nnc(C3CCCCC3)s2)cc1	none
CCCC1CCC(c2ccc(C(=O)NN)cc2)CC1 (stereo unspecified)	NLRP3 yeast inh 51 | NALP3 yeast conf inactive
O=c1c2ccccc2oc2cc(NCCCn3ccnc3)ccc12	none
Cc1ccc(-c2cc(NC(=O)CCl)n(-c3ccccc3)n2)cc1	NLRP3 yeast inh 54 (no result: NALP1 inh) | NALP3 yeast conf inactive
C/C(=N\Nc1ccc(Cl)c(C(=O)O)c1)c1ccccn1	none
O=C(N/N=C/C(Cl)=C\c1ccccc1)c1cccs1	NLRP3 yeast inh 60 | NALP3 yeast conf 69
CCOC(=O)c1cccc(NC(=O)c2cccs2)c1	NLRP3 yeast inh 61 | NALP3 yeast conf 79 | Casp1 ASC ctr 51 | NALP3 yeast rt 53
COc1ccc(-n2c(CN3CCN(c4ccccn4)CC3)nc3ccc([N+](=O)[O-])cc3c2=O)c(OC)c1	none
CC(=O)c1cnc2nc(SCc3ccc(Cl)cc3)nn2c1C	NLRP3 yeast inh 53 | NALP3 yeast conf 71 | Casp1 ASC ctr 64 | NALP3 yeast rt 50
Cc1ccc(NNC(=O)c2cc(C)on2)c(C)c1	none
CCOC(=O)c1sc(=S)n(-c2cc(OC)ccc2OC)c1N	NLRP3 yeast inh 97 | NALP3 yeast conf 96 | Casp1 ASC ctr 71 | NALP3 yeast rt 57
CCCCCCCCNc1ncnc2ccccc12	NLRP3 yeast inh 82 | NALP3 yeast conf 76 | Casp1 ASC ctr 80 | NALP3 yeast rt 79
